{"data": "Experimental data from different studies", "read-out": "cell growth or viability", "note": "Protocols differ between the studies behind these lines."}
{"SMILES": "NCCCC(=O)Nc1ccccc1/N=c1\\cc(-c2ccc3c(c2)OCO3)oc2ccccc12", "cell line": "NCI-H1975", "test": "CCK-8", "setting": "1 µM", "endpoint": "inhibition", "value": "1.32%"}
{"SMILES": "CCCCC(=O)Nc1ncc(-c2ccc3ncn(CCC)c(=O)c3c2)cn1", "cell line": "NCI-H1975", "test": "CCK-8", "setting": "72 h", "endpoint": "IC50", "value": "2.87 µM"}
{"SMILES": "C[C@H](N)C(=O)Nc1ccccc1/N=c1\\cc(-c2ccc3c(c2)OCCO3)oc2c([N+](=O)[O-])cccc12", "cell line": "NCI-H1975", "test": "CCK-8", "setting": "1 µM", "endpoint": "inhibition", "value": "1.15%"}
{"SMILES": "CC(C)NC(=O)Nc1nc2cc(-c3ccc4ncn(Cc5ccccc5)c(=O)c4c3)ccc2s1", "cell line": "NCI-H1975", "test": "MTT", "setting": "72 h", "endpoint": "IC50", "value": "5.54 µM"}
{"SMILES": "COc1ccc2/c(=N/c3ccccc3NC(=O)[C@@H](N)CO)cc(-c3ccc4c(c3)OCCO4)oc2c1", "cell line": "NCI-H1975", "test": "CCK-8", "setting": "1 µM", "endpoint": "inhibition", "value": "1.06%"}
{"SMILES": "CCCCCCCCCCCCCCCCCCOc1cccc(CC(=O)OCC[N+](C)(C)C)c1", "cell line": "NCI-H322M", "test": "SRB", "setting": "10 µM", "endpoint": "inhibition", "value": "0.32%"}
{"SMILES": "CC(C)(C)[C@H](N)C(=O)Nc1ccccc1/N=c1\\cc(-c2ccc3c(c2)OCO3)oc2ccccc12", "cell line": "NCI-H1975", "test": "CCK-8", "setting": "1 µM", "endpoint": "inhibition", "value": "3.21%"}
{"SMILES": "CCCCCCCCCCCCCCCCCCOc1ccc(CC(=O)OCC[N+]2(C)CCOCC2)cc1", "cell line": "NCI-H322M", "test": "SRB", "setting": "10 µM", "endpoint": "inhibition", "value": "3.14%"}
{"SMILES": "COc1ccc(NC(=O)Nc2nc3cc(-c4ccc5ncn(Cc6ccccc6)c(=O)c5c4)ccc3s2)cc1", "cell line": "NCI-H1975", "test": "MTT", "setting": "72 h", "endpoint": "IC50", "value": "> 20 µM"}
{"SMILES": "CCCn1cnc2ccc(-c3ccc(NC(=O)CC)nc3)cc2c1=O", "cell line": "NCI-H1975", "test": "CCK-8", "setting": "72 h", "endpoint": "IC50", "value": "1.08 µM"}
{"SMILES": "O=C(Nc1ccccc1/N=c1\\cc(-c2ccc3c(c2)OCCO3)oc2cc(F)ccc12)N1CCOCC1", "cell line": "NCI-H1975", "test": "CCK-8", "setting": "1 µM", "endpoint": "inhibition", "value": "2.35%"}
{"SMILES": "CCCCC(=O)Nc1ccc(-c2cnc3ccn(CCC)c(=O)c3c2)cn1", "cell line": "NCI-H1975", "test": "CCK-8", "setting": "72 h", "endpoint": "IC50", "value": "1.21 µM"}
{"SMILES": "Cc1cc(C)cc(NC(=O)Nc2nc3cc(-c4ccc5ncn(Cc6ccccc6)c(=O)c5c4)ccc3s2)c1", "cell line": "NCI-H1975", "test": "MTT", "setting": "72 h", "endpoint": "IC50", "value": "> 20 µM"}
{"SMILES": "Cc1nc(NC(=O)N2CCC[C@H]2C(N)=O)sc1-c1ccnc(C(C)(C)C(F)(F)F)c1", "cell line": "MKN-1", "test": "ATP luminescence", "setting": "5 days", "endpoint": "EC50", "value": "2.11 µM"}
{"SMILES": "CC(C)CCn1cnc2ccc(-c3ccc4sc(NC(=O)Nc5ccc(F)cc5)nc4c3)cc2c1=O", "cell line": "NCI-H1975", "test": "MTT", "setting": "72 h", "endpoint": "IC50", "value": "0.96 µM"}
{"SMILES": "CCCCC(=O)Nc1ccc(-c2ccc3ncn(CCCF)c(=O)c3c2)cn1", "cell line": "NCI-H1975", "test": "CCK-8", "setting": "72 h", "endpoint": "IC50", "value": "0.14 µM"}
{"SMILES": "COc1cccc(NC(=O)Nc2nc3cc(-c4ccc5ncn(Cc6ccccc6)c(=O)c5c4)ccc3s2)c1", "cell line": "NCI-H1975", "test": "MTT", "setting": "72 h", "endpoint": "IC50", "value": "> 20 µM"}
{"SMILES": "CCCCn1cnc2ccc(-c3ccc(NC(=O)CCC)nc3)cc2c1=O", "cell line": "NCI-H1975", "test": "CCK-8", "setting": "72 h", "endpoint": "IC50", "value": "1.27 µM"}
{"SMILES": "CCCCCCCCCCCCCCCCCCOc1ccccc1CC(=O)OCCC[N+](C)(C)C", "cell line": "NCI-H322M", "test": "SRB", "setting": "10 µM", "endpoint": "inhibition", "value": "15.7%"}
